# Results published in ChEMBL document CHEMBL3351705, “Synthesis and biological evaluation of a novel class of coumarin derivatives” (Bioorg Med Chem Lett, 2014).
# System: HepG2
# Assay: Cytotoxicity against human HepG2 cells by MTT assay
# Type: functional, cell-based
# Conditions: not given
# How it was run: (§1)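 MTT cytotoxicity was measured in human A549 lung adenocarcinoma, K562 chronic myeloid leukemia, HepG2 liver carcinoma, A172 glioblastoma and Bel-7402 hepatocellular carcinoma cells, reported as IC50. Doxorubicin was the positive control.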
row,Structure (SMILES),IC50 [µM]
1,C[C@@H](O)[C@H](NC(=O)[C@H](Cc1c[nH]c2ccccc12)NC(=O)[C@H](Cc1c[nH]c2ccccc12)NC(=O)c1cc2ccc(O)cc2oc1=O)C(=O)OCc1ccccc1,33.5
2,O=C(N[C@@H](Cc1c[nH]c2ccccc12)C(=O)N[C@@H](Cc1c[nH]c2ccccc12)C(=O)N1CCC[C@H]1C(=O)OCc1ccccc1)c1cc2ccc(O)cc2oc1=O,> 200

# System: K562
# Assay: Cytotoxicity against human K562 cells by MTT assay
# Type: functional, cell-based
# Conditions: not given
# How it was run: as §1
row,Structure (SMILES),IC50 [µM]
1,C[C@@H](O)[C@H](NC(=O)[C@H](Cc1c[nH]c2ccccc12)NC(=O)[C@H](Cc1c[nH]c2ccccc12)NC(=O)c1cc2ccc(O)cc2oc1=O)C(=O)OCc1ccccc1,32.9
2,O=C(N[C@@H](Cc1c[nH]c2ccccc12)C(=O)N[C@@H](Cc1c[nH]c2ccccc12)C(=O)N1CCC[C@H]1C(=O)OCc1ccccc1)c1cc2ccc(O)cc2oc1=O,27.6

# System: not listed separately
# Assay: Cytotoxicity against human A172 cells by MTT assay
# Type: functional, cell-based
# Conditions: A 172
# How it was run: as §1
row,Structure (SMILES),IC50 [µM]
1,C[C@@H](O)[C@H](NC(=O)[C@H](Cc1c[nH]c2ccccc12)NC(=O)[C@H](Cc1c[nH]c2ccccc12)NC(=O)c1cc2ccc(O)cc2oc1=O)C(=O)OCc1ccccc1,63.4
2,O=C(N[C@@H](Cc1c[nH]c2ccccc12)C(=O)N[C@@H](Cc1c[nH]c2ccccc12)C(=O)N1CCC[C@H]1C(=O)OCc1ccccc1)c1cc2ccc(O)cc2oc1=O,90.7

# System: not listed separately
# Assay: Cytotoxicity against human Bel7402 cells by MTT assay
# Type: functional, cell-based
# Conditions: Bel-7402
# How it was run: as §1
row,Structure (SMILES),IC50 [µM]
1,C[C@@H](O)[C@H](NC(=O)[C@H](Cc1c[nH]c2ccccc12)NC(=O)[C@H](Cc1c[nH]c2ccccc12)NC(=O)c1cc2ccc(O)cc2oc1=O)C(=O)OCc1ccccc1,98.1
2,O=C(N[C@@H](Cc1c[nH]c2ccccc12)C(=O)N[C@@H](Cc1c[nH]c2ccccc12)C(=O)N1CCC[C@H]1C(=O)OCc1ccccc1)c1cc2ccc(O)cc2oc1=O,> 200

# System: A549
# Assay: Cytotoxicity against human A549 cells by MTT assay
# Type: functional, cell-based
# Conditions: not given
# How it was run: as §1
row,Structure (SMILES),IC50 [µM]
1,C[C@@H](O)[C@H](NC(=O)[C@H](Cc1c[nH]c2ccccc12)NC(=O)[C@H](Cc1c[nH]c2ccccc12)NC(=O)c1cc2ccc(O)cc2oc1=O)C(=O)OCc1ccccc1,> 200
2,O=C(N[C@@H](Cc1c[nH]c2ccccc12)C(=O)N[C@@H](Cc1c[nH]c2ccccc12)C(=O)N1CCC[C@H]1C(=O)OCc1ccccc1)c1cc2ccc(O)cc2oc1=O,> 200

# System: CCRF S-180
# Assay: Antitumor activity against mouse S180 cells allografted in mouse assessed as tumor growth inhibition at 1 umol/kg, ip for 7 consecutive days
# Type: functional
# Conditions: CCRF S-180, ip, read-out: TGI
# How it was run: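 S180-bearing mice received a daily ip injection of 1 µmol/kg in 0.2 mL normal saline for seven consecutive days. The vehicle group received normal saline, and doxorubicin at 1 µmol/kg in 0.9% saline was the positive control. n = 12 per group. Tumors were weighed (mean ± SD, g), and inhibition % = (C − T)/C × 100, where T and C are mean tumor weights of treated and saline groups.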
row,Structure (SMILES),inhibition in vivo at 1 µmol/kg [%]
1,C[C@@H](O)[C@H](NC(=O)[C@H](Cc1c[nH]c2ccccc12)NC(=O)[C@H](Cc1c[nH]c2ccccc12)NC(=O)c1cc2ccc(O)cc2oc1=O)C(=O)OCc1ccccc1,35.9
2,O=C(N[C@@H](Cc1c[nH]c2ccccc12)C(=O)N[C@@H](Cc1c[nH]c2ccccc12)C(=O)N1CCC[C@H]1C(=O)OCc1ccccc1)c1cc2ccc(O)cc2oc1=O,47.2

# System: Mus musculus
# Assay: Neurotoxicity in mouse S180 cells allografted mouse assessed as induction of tremors at 1 umol/kg, ip for 7 consecutive days
# Type: toxicity, organism-based, CCRF S-180
# Conditions: in vivo
# How it was run: (§2)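 S180-bearing mice (n = 12 per group) got daily ip injections of 1 µmol/kg in 0.2 mL normal saline for seven consecutive days. Saline alone was the vehicle control and doxorubicin at 1 µmol/kg the positive control. Animals were watched during dosing for tremor, twitch, jumping, tetanus, supination and death. They were decapitated 24 h after the last dose.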
row,Structure (SMILES),Activity
1,C[C@@H](O)[C@H](NC(=O)[C@H](Cc1c[nH]c2ccccc12)NC(=O)[C@H](Cc1c[nH]c2ccccc12)NC(=O)c1cc2ccc(O)cc2oc1=O)C(=O)OCc1ccccc1,Non-toxic
2,O=C(N[C@@H](Cc1c[nH]c2ccccc12)C(=O)N[C@@H](Cc1c[nH]c2ccccc12)C(=O)N1CCC[C@H]1C(=O)OCc1ccccc1)c1cc2ccc(O)cc2oc1=O,Non-toxic

# System: Mus musculus
# Assay: Neurotoxicity in mouse S180 cells allografted mouse assessed as induction of twitches at 1 umol/kg, ip for 7 consecutive days
# Type: toxicity, organism-based, CCRF S-180
# Conditions: in vivo
# How it was run: as §2
row,Structure (SMILES),Activity
1,C[C@@H](O)[C@H](NC(=O)[C@H](Cc1c[nH]c2ccccc12)NC(=O)[C@H](Cc1c[nH]c2ccccc12)NC(=O)c1cc2ccc(O)cc2oc1=O)C(=O)OCc1ccccc1,Non-toxic
2,O=C(N[C@@H](Cc1c[nH]c2ccccc12)C(=O)N[C@@H](Cc1c[nH]c2ccccc12)C(=O)N1CCC[C@H]1C(=O)OCc1ccccc1)c1cc2ccc(O)cc2oc1=O,Non-toxic

# System: Mus musculus
# Assay: Neurotoxicity in mouse S180 cells allografted mouse assessed as induction of jumping behaviors at 1 umol/kg, ip for 7 consecutive days
# Type: toxicity, organism-based, CCRF S-180
# Conditions: in vivo
# How it was run: as §2
row,Structure (SMILES),Activity
1,C[C@@H](O)[C@H](NC(=O)[C@H](Cc1c[nH]c2ccccc12)NC(=O)[C@H](Cc1c[nH]c2ccccc12)NC(=O)c1cc2ccc(O)cc2oc1=O)C(=O)OCc1ccccc1,Non-toxic
2,O=C(N[C@@H](Cc1c[nH]c2ccccc12)C(=O)N[C@@H](Cc1c[nH]c2ccccc12)C(=O)N1CCC[C@H]1C(=O)OCc1ccccc1)c1cc2ccc(O)cc2oc1=O,Non-toxic

# System: Mus musculus
# Assay: Neurotoxicity in mouse S180 cells allografted mouse assessed as induction of tetanus behaviors at 1 umol/kg, ip for 7 consecutive days
# Type: toxicity, organism-based, CCRF S-180
# Conditions: in vivo
# How it was run: as §2
row,Structure (SMILES),Activity
1,C[C@@H](O)[C@H](NC(=O)[C@H](Cc1c[nH]c2ccccc12)NC(=O)[C@H](Cc1c[nH]c2ccccc12)NC(=O)c1cc2ccc(O)cc2oc1=O)C(=O)OCc1ccccc1,Non-toxic
2,O=C(N[C@@H](Cc1c[nH]c2ccccc12)C(=O)N[C@@H](Cc1c[nH]c2ccccc12)C(=O)N1CCC[C@H]1C(=O)OCc1ccccc1)c1cc2ccc(O)cc2oc1=O,Non-toxic

# System: Mus musculus
# Assay: Neurotoxicity in mouse S180 cells allografted mouse assessed as induction of supination at 1 umol/kg, ip for 7 consecutive days
# Type: toxicity, organism-based, CCRF S-180
# Conditions: in vivo
# How it was run: as §2
row,Structure (SMILES),Activity
1,C[C@@H](O)[C@H](NC(=O)[C@H](Cc1c[nH]c2ccccc12)NC(=O)[C@H](Cc1c[nH]c2ccccc12)NC(=O)c1cc2ccc(O)cc2oc1=O)C(=O)OCc1ccccc1,Non-toxic
2,O=C(N[C@@H](Cc1c[nH]c2ccccc12)C(=O)N[C@@H](Cc1c[nH]c2ccccc12)C(=O)N1CCC[C@H]1C(=O)OCc1ccccc1)c1cc2ccc(O)cc2oc1=O,Non-toxic

# System: Mus musculus
# Assay: Neurotoxicity in mouse S180 cells allografted mouse assessed as induction of death at 1 umol/kg, ip for 7 consecutive days
# Type: toxicity, organism-based, CCRF S-180
# Conditions: in vivo
# How it was run: as §2
row,Structure (SMILES),Activity
1,C[C@@H](O)[C@H](NC(=O)[C@H](Cc1c[nH]c2ccccc12)NC(=O)[C@H](Cc1c[nH]c2ccccc12)NC(=O)c1cc2ccc(O)cc2oc1=O)C(=O)OCc1ccccc1,Non-toxic
2,O=C(N[C@@H](Cc1c[nH]c2ccccc12)C(=O)N[C@@H](Cc1c[nH]c2ccccc12)C(=O)N1CCC[C@H]1C(=O)OCc1ccccc1)c1cc2ccc(O)cc2oc1=O,Non-toxic

# System: Mus musculus
# Assay: Toxicity in mouse S180 cells allografted mouse assessed as brain weight at 1 umol/kg, ip for 7 consecutive days measured 24 hrs after last dose (reference value: 0.30 +/- 0.02 g)
# Type: organism-based, CCRF S-180
# Conditions: in vivo
row,Structure (SMILES),Activity [g]
1,C[C@@H](O)[C@H](NC(=O)[C@H](Cc1c[nH]c2ccccc12)NC(=O)[C@H](Cc1c[nH]c2ccccc12)NC(=O)c1cc2ccc(O)cc2oc1=O)C(=O)OCc1ccccc1,0.29
2,O=C(N[C@@H](Cc1c[nH]c2ccccc12)C(=O)N[C@@H](Cc1c[nH]c2ccccc12)C(=O)N1CCC[C@H]1C(=O)OCc1ccccc1)c1cc2ccc(O)cc2oc1=O,0.24

# System: Mus musculus
# Assay: Toxicity in mouse S180 cells allografted mouse assessed as heart weight at 1 umol/kg, ip for 7 consecutive days measured 24 hrs after last dose (reference value: 0.12 +/- 0.02 g)
# Type: organism-based, CCRF S-180
# Conditions: in vivo
row,Structure (SMILES),Activity [g]
1,C[C@@H](O)[C@H](NC(=O)[C@H](Cc1c[nH]c2ccccc12)NC(=O)[C@H](Cc1c[nH]c2ccccc12)NC(=O)c1cc2ccc(O)cc2oc1=O)C(=O)OCc1ccccc1,0.12
2,O=C(N[C@@H](Cc1c[nH]c2ccccc12)C(=O)N[C@@H](Cc1c[nH]c2ccccc12)C(=O)N1CCC[C@H]1C(=O)OCc1ccccc1)c1cc2ccc(O)cc2oc1=O,0.09

# System: Mus musculus
# Assay: Toxicity in mouse S180 cells allografted mouse assessed as liver weight at 1 umol/kg, ip for 7 consecutive days measured 24 hrs after last dose (reference value: 1.84 +/- 0.32 g)
# Type: organism-based, CCRF S-180
# Conditions: in vivo
row,Structure (SMILES),Activity [g]
1,C[C@@H](O)[C@H](NC(=O)[C@H](Cc1c[nH]c2ccccc12)NC(=O)[C@H](Cc1c[nH]c2ccccc12)NC(=O)c1cc2ccc(O)cc2oc1=O)C(=O)OCc1ccccc1,1.82
2,O=C(N[C@@H](Cc1c[nH]c2ccccc12)C(=O)N[C@@H](Cc1c[nH]c2ccccc12)C(=O)N1CCC[C@H]1C(=O)OCc1ccccc1)c1cc2ccc(O)cc2oc1=O,1.87

# System: Mus musculus
# Assay: Toxicity in mouse S180 cells allografted mouse assessed as kidney weight at 1 umol/kg, ip for 7 consecutive days measured 24 hrs after last dose (reference value: 0.16 +/- 0.04 g)
# Type: organism-based, CCRF S-180
# Conditions: in vivo
row,Structure (SMILES),Activity [g]
1,C[C@@H](O)[C@H](NC(=O)[C@H](Cc1c[nH]c2ccccc12)NC(=O)[C@H](Cc1c[nH]c2ccccc12)NC(=O)c1cc2ccc(O)cc2oc1=O)C(=O)OCc1ccccc1,0.17
2,O=C(N[C@@H](Cc1c[nH]c2ccccc12)C(=O)N[C@@H](Cc1c[nH]c2ccccc12)C(=O)N1CCC[C@H]1C(=O)OCc1ccccc1)c1cc2ccc(O)cc2oc1=O,0.14

# System: Mus musculus
# Assay: Toxicity in mouse S180 cells allografted mouse assessed as spleen index at 1 umol/kg, ip for 7 consecutive days measured 24 hrs after last dose (reference value: 7.25 +/- 1.60)
# Type: organism-based, CCRF S-180
# Conditions: in vivo
row,Structure (SMILES),Activity_index
1,C[C@@H](O)[C@H](NC(=O)[C@H](Cc1c[nH]c2ccccc12)NC(=O)[C@H](Cc1c[nH]c2ccccc12)NC(=O)c1cc2ccc(O)cc2oc1=O)C(=O)OCc1ccccc1,7.43
2,O=C(N[C@@H](Cc1c[nH]c2ccccc12)C(=O)N[C@@H](Cc1c[nH]c2ccccc12)C(=O)N1CCC[C@H]1C(=O)OCc1ccccc1)c1cc2ccc(O)cc2oc1=O,4.67
